Article PMC6619501 (Nature microbiology, 2018)

Columns and labels:
[1] = tested on: IκBα phosphorylation; assay: Immunoblot analysis of p-IκBα in A.f-infected BMDMs; type: cell-based, mouse; details: unprimed WT BMDMs incubated with NF-κB inhibitor during fungal infection
Procedure, shortened: (§1)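 Bone-marrow-derived macrophages from C57BL/6-background mice, 3×10^6 cells in DMEM with 10% FBS and 1% penicillin–streptomycin, left unprimed and given the NF-κB inhibitor class test compound. They were then infected with A. fumigatus A1160 conidia (malt-agar slants, 1 week) at MOI 20. Cells were lysed in 1× RIPA, and 15 μg protein was separated by SDS-PAGE, transferred to PVDF and probed for p-IκBα, total IκBα and IRF1 with HRP detection. Representative of ≥3 independent experiments.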

[2] = tested on: IRF1; assay: Immunoblot analysis of IRF1 in A.f-infected BMDMs; type: cell-based, mouse; details: unprimed WT BMDMs incubated with NF-κB inhibitor during fungal infection
Procedure, shortened: as §1

## Cc1ccc(S(=O)(=O)/C=C/C#N)cc1 [Bay 11-7082]
[1]
  phosphorylation of IκBα: reduced
[2]
  IRF1 induction: reduced
